Test results: PMC9899605 (Cancer Science, 2022)
Read-outs that look alike come from different tables or passages of the source.

Key:
[1] = in rodents, cited from earlier work
[2] = system: NCI-N87; test: Growth inhibition assay, NCI-N87; assay type: cell-based; conditions: Homo sapiens, NCI-N87, 72 h, read-out: GI50 (nmol/L), mean ± SD
In short: (§1)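 Cell lines were STR-authenticated; MCF10A lines stably express mutant HER2. Test compounds were dissolved in DMSO and added to the cells. Growth was assessed 3 days after treatment, and GI50 was derived as the mean of three independent experiments.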

[3] = system: NCI-H460; test: Growth inhibition assay, NCI-H460; assay type: cell-based; conditions: Homo sapiens, NCI-H460, 72 h, read-out: GI50 (nmol/L), mean ± SD
[4] = system: BT-474; test: Growth inhibition assay, BT-474; assay type: cell-based; conditions: Homo sapiens, BT-474, 72 h, read-out: GI50 (nmol/L), mean ± SD
In short: as §1

[5] = system: NCI-H1975; test: Growth inhibition assay, NCI-H1975; assay type: cell-based; conditions: Homo sapiens, NCI-H1975, 72 h, read-out: GI50 (nmol/L), mean ± SD
[6] = system: A-431; test: Growth inhibition assay, A-431; assay type: cell-based; conditions: Homo sapiens, A-431, 72 h, read-out: GI50 (nmol/L), mean ± SD
In short: as §1

[7] = system: NCI-H1781; test: Growth inhibition assay, NCI-H1781; assay type: cell-based; conditions: Homo sapiens, NCI-H1781, 72 h, read-out: GI50 (nmol/L), mean ± SD
In short: as §1

[8] = system: MCF10A_HER2/insYVMA; test: Growth inhibition assay, MCF10A_HER2/insYVMA; assay type: cell-based; conditions: Homo sapiens, 72 h, read-out: GI50 (nmol/L), mean ± SD
In short: as §1

[9] = system: HCC827; test: Growth inhibition assay, HCC827; assay type: cell-based; conditions: Homo sapiens, HCC827, 72 h, read-out: GI50 (nmol/L), mean ± SD
[10] = system: NIH/3T3_EGFR vIII; test: Growth inhibition assay, NIH/3T3_EGFR vIII; assay type: cell-based; conditions: 72 h, read-out: GI50 (nmol/L), mean ± SD
[11] = system: HER2/HER3 signaling in SK-BR-3 cell line; test: Western blot of HER2 signaling pathway in SK-BR-3 cells; assay type: cell-based; conditions: SK-BR-3, 30–300 nmol/L
[12] = system: NCI-H1975 EGFR D770_N771insSVD; test: Growth inhibition assay, NCI-H1975 EGFR D770_N771insSVD; assay type: cell-based; conditions: Homo sapiens, NCI-H1975, 72 h, read-out: GI50 (nmol/L), mean ± SD
[13] = target: HER2/V777L (Homo sapiens, UniProt P04626, V777L); test: In-Cell Western phospho-HER2, MCF10A_HER2/V777L; assay type: cell-based
In short: (§2)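 MCF10A cells stably expressing WT or mutant HER2 were seeded at 1.0 × 10⁴ cells/well in 96-well plates. They were exposed to test compound for 4 h. HER2-Tyr1196 phosphorylation was quantified by In-Cell Western, and IC50 was calculated.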

[14] = target: HER2/insYVMA (Homo sapiens, UniProt P04626, INS775YVMA); test: In-Cell Western phospho-HER2, MCF10A_HER2/insYVMA; assay type: cell-based
In short: as §2

[15] = target: HER2/S310F (Homo sapiens, UniProt P04626, S310F); test: In-Cell Western phospho-HER2, MCF10A_HER2/S310F; assay type: cell-based
In short: as §2

[16] = target: WT HER2 (Homo sapiens, UniProt P04626); test: In-Cell Western phospho-HER2, MCF10A_HER2; assay type: cell-based
In short: as §2

[17] = system: NCI-N87-luc intracranial xenograft; test: Intracranial xenograft model, NCI-N87-luc; assay type: in vivo, BALB/cAJcl-nu/nu mice; conditions: poziotinib once daily
[18] = target: HER2/L755S (Homo sapiens, UniProt P04626, L755S); test: In-Cell Western phospho-HER2, MCF10A_HER2/L755S; assay type: cell-based
In short: as §2

[19] = target: HER2/V842I (Homo sapiens, UniProt P04626, V842I); test: In-Cell Western phospho-HER2, MCF10A_HER2/V842I; assay type: cell-based
In short: as §2

[20] = system: panel of 257 kinases; test: Kinase selectivity panel; assay type: biochemical; conditions: poziotinib at 300 nmol/L (100-fold IC50 of WT HER2); of 257 kinases tested
In short: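 Test compound was screened at a single concentration against a 257-kinase panel. Peptide phosphorylation was quantified by mobility shift or IMAP assay, and percent inhibition was calculated. IC50s for off-target kinases were measured as singlets in duplicate mode.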

Row | GI50 [3] [nmol/L] | GI50 [4] [nmol/L] | GI50 [5] [nmol/L] | GI50 [6] [nmol/L] | GI50 [7] [nmol/L] | GI50 [9] [nmol/L] | GI50 [12] [nmol/L] | Compound | Kp,uu,brain ([1]; no reference given) | GI50 [2] [nmol/L] | GI50 [8] [nmol/L] | GI50 [10] [nmol/L] | further results
1 | > 1000 | 2.42 ± 2.34 | 108 ± 40 | 9.33 ± 0.72 | 13.8 ± 8.7 | – | – | CN(C)C/C=C/C(=O)Nc1cc2c(Nc3ccc(F)c(Cl)c3)ncnc2cc1O[C@H]1CCOC1 [Afatinib, afatinib] | 0.0062 | 1.47 ± 0.81 | 102 ± 17 | – | –
2 | > 1000 | 8.88 ± 8.19 | > 1000 | > 1000 | 229 ± 149 | > 1000 | > 1000 | Cc1cc(Nc2ncnc3ccc(NC4=NC(C)(C)CO4)cc23)ccc1Oc1ccn2ncnc2c1 [Tucatinib, tucatinib] | – | 12.2 ± 8.6 | > 1000 | > 1000 | phosphorylation of HER2, HER3, and their downstream proteins [11]: inhibited; phosphorylation of HER3 and its downstream targets, AKT and ERK, at 48 h ([11]; 48 h): increased
3 | > 1000 | 0.508 ± 0.267 | 14.2 ± 7.5 | 0.695 ± 0.174 | 2.47 ± 1.35 | 2.17 ± 0.75 | 3.87 ± 2.04 | C=CC(=O)N1CCC(Oc2cc3c(Nc4ccc(Cl)c(Cl)c4F)ncnc3cc2OC)CC1 [Poziotinib, poziotinib] | 0.06 | 0.345 ± 0.159 | 8.27 ± 0.93 | 12.7 ± 15.1 | IC50 [13]: 0.819 ± 0.121 nM; IC50 [14]: 0.956 ± 0.132 nM; IC50 [15]: 0.932 ± 0.038 nM; IC50 [16]: 1.06 ± 0.13 nM; antitumor effect (total flux) [17]: failed to show tumor regression; IC50 [18]: 3.52 ± 0.18 nM; IC50 [19]: 1.84 ± 0.24 nM; number of kinases inhibited at >50% of enzymatic activity [20]: 41
4 | > 1000 | 15.4 ± 12 | […] | […] | 82 ± 10 | 13.6 ± 10 | 154 ± 55 | C=CC(=O)Nc1cc(Nc2nccc(-c3cn(C)c4ccccc34)n2)c(OC)cc1N(C)CCN(C)C [Osimertinib, osimertinib] | – | 13.5 ± 8.3 | > 1000 | 253 ± 56 | Kp,uu,brain [1]: approximately 0.21
